Columns and labels:
Details in all cases: stereoisomer not certain
[1] = target: UniProt Q7TRN9
Outline: (§1)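 Each receptor–molecule pair is labelled responsive or non-responsive (inactive) according to whether the original authors judged the measured signal statistically different from baseline. The data were taken from the main text and supplementary material of published papers and checked for typos and inconsistencies. Assay methods differed by source, with transient luciferase assays in mammalian cell lines being common.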

[2] = target: UniProt Q7TRR8
Outline: as §1

[3] = target: UniProt Q8VF06
Outline: as §1

[4] = target: UniProt Q8VG28
Outline: as §1

[5] = target: T1, UniProt Q7TRX0
T1 sequence (whole entry): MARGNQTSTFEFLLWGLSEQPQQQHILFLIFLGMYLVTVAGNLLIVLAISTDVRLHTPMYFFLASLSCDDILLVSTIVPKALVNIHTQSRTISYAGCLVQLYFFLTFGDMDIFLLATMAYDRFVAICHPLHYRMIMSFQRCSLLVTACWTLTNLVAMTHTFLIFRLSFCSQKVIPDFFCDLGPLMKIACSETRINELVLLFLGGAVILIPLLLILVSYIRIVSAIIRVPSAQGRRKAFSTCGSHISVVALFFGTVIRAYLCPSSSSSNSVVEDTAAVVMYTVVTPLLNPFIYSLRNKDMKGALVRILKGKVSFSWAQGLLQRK
Outline: as §1

[6] = target: T2, UniProt Q8VF43
T2 sequence (whole entry): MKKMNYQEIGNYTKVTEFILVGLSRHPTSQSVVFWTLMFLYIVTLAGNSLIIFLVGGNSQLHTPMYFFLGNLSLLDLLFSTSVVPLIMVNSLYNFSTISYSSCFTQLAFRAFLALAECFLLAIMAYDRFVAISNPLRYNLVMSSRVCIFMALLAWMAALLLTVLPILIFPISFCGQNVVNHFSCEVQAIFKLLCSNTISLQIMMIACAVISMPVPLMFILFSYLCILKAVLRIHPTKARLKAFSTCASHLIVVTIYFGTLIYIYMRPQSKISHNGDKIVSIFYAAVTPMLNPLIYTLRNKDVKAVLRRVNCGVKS
Outline: as §1

[7] = target: T3, UniProt Q8VF52
T3 sequence (whole entry): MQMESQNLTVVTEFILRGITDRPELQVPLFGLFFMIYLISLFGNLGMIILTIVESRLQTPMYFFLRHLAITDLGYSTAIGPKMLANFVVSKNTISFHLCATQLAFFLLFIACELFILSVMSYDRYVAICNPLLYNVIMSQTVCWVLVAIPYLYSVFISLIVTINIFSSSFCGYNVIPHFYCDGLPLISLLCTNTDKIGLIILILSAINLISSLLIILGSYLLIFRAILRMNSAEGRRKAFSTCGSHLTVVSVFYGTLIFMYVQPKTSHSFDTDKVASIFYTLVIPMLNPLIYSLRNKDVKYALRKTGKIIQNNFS
Outline: as §1

[8] = target: T4, UniProt Q8VFM8
T4 sequence (whole entry): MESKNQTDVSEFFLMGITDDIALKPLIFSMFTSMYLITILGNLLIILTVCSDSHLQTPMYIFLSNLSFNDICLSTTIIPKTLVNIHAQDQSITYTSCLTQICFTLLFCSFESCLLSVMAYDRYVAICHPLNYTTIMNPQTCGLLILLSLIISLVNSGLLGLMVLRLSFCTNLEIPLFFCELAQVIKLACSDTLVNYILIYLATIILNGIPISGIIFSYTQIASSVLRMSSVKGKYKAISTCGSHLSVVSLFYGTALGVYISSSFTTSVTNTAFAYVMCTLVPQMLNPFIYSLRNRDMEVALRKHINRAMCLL
Outline: as §1

[9] = target: T5, UniProt Q8VFP5
T5 sequence (whole entry): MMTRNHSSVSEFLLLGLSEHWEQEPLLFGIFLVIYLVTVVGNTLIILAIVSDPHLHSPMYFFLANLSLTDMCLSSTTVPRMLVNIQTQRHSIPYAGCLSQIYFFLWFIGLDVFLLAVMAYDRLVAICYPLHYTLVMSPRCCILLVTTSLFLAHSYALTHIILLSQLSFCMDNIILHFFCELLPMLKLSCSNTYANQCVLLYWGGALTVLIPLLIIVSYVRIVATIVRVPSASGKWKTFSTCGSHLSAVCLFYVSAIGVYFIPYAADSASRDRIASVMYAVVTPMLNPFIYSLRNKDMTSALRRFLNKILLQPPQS
Outline: as §1

[10] = target: T6, UniProt Q8VG01
T6 sequence (whole entry): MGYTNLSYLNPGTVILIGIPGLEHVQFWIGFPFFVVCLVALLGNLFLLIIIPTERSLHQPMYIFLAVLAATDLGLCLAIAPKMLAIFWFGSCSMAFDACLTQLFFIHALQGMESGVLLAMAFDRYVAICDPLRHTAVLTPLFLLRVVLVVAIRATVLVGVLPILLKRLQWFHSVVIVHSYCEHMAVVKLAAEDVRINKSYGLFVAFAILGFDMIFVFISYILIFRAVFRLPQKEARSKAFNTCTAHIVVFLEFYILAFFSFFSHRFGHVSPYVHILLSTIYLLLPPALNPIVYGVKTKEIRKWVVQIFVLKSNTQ
Outline: as §1

[11] = target: T7, UniProt Q8VG27
T7 sequence (whole entry): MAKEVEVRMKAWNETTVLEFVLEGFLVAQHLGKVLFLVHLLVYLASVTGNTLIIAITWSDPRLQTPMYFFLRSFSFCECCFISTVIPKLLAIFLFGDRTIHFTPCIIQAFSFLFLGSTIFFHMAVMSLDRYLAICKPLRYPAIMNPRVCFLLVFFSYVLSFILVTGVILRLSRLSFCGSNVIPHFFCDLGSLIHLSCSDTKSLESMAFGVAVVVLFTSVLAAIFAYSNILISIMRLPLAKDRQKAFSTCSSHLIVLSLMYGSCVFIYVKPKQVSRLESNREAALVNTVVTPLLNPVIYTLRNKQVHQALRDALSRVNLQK
Outline: as §1

[12] = target: T8, UniProt Q7TRW1
T8 sequence (whole entry): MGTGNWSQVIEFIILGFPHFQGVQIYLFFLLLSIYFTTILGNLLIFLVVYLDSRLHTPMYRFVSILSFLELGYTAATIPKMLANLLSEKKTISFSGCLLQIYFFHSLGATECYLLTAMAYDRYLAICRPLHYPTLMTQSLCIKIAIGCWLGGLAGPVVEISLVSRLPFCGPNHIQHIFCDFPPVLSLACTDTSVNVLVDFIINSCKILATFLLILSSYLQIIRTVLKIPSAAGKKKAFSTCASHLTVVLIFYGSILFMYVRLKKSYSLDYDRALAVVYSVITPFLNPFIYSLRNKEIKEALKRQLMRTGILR
Outline: as §1

[13] = target: T9, UniProt Q8VEU7
T9 sequence (whole entry): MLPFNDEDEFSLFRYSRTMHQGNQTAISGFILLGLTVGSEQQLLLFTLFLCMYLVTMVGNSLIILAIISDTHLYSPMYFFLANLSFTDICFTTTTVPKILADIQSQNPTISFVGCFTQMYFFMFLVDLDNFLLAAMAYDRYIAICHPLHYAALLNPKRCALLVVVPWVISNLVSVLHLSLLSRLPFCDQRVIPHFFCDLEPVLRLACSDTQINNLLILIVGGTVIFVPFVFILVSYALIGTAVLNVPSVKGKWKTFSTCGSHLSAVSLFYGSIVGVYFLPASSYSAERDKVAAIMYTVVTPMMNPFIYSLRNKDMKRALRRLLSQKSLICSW
Outline: as §1

[14] = target: T10, UniProt Q8VF05
T10 sequence (whole entry): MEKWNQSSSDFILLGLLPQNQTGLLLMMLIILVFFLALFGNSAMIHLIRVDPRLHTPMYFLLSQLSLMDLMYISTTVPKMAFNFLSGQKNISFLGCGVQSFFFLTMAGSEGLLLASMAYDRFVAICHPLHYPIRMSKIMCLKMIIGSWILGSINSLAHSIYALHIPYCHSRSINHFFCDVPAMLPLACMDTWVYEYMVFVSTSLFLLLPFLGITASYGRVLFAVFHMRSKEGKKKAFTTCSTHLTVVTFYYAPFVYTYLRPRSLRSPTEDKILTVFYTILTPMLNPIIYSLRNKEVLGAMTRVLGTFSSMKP
Outline: as §1

[15] = target: T11, UniProt Q8VF24
T11 sequence (whole entry): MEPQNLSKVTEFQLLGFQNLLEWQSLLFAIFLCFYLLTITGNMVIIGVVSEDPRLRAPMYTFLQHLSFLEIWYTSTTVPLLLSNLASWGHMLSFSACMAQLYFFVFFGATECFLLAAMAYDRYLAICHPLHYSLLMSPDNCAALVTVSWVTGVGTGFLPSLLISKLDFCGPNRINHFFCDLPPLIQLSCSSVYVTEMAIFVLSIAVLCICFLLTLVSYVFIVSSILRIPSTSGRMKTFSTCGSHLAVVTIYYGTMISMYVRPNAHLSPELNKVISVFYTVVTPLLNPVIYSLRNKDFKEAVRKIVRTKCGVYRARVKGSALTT
Outline: as §1

[16] = target: T12, UniProt Q8VF44
T12 sequence (whole entry): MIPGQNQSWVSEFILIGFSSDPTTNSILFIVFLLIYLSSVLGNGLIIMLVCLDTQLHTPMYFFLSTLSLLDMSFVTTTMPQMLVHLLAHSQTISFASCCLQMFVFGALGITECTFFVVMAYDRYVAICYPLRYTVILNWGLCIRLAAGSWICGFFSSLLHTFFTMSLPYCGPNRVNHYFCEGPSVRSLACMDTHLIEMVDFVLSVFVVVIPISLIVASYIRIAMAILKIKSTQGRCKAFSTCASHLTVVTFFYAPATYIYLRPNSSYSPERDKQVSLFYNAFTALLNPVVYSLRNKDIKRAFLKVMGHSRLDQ
Outline: as §1

[17] = target: T13, UniProt Q8VFG6
T13 sequence (whole entry): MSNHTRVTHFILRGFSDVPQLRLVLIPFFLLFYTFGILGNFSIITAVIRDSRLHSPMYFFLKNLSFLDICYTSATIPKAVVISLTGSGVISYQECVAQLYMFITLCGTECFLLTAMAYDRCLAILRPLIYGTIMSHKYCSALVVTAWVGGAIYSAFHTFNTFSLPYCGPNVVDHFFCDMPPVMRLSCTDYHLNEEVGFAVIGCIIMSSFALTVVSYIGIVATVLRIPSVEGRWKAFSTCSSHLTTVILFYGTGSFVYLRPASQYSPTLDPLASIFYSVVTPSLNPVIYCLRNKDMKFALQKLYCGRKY
Outline: as §1

[18] = target: T14, UniProt Q8VFZ6
T14 sequence (whole entry): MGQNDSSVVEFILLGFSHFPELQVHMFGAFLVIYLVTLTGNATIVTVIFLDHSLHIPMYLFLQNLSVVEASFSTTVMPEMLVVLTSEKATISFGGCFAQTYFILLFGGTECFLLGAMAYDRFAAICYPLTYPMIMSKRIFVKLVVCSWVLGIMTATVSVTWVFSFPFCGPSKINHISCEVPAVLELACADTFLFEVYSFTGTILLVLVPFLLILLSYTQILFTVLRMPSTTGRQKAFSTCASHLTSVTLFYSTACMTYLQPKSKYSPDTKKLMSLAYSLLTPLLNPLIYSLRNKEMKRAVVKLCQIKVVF
Outline: as §1

[19] = target: T15, UniProt Q8VG22
T15 sequence (whole entry): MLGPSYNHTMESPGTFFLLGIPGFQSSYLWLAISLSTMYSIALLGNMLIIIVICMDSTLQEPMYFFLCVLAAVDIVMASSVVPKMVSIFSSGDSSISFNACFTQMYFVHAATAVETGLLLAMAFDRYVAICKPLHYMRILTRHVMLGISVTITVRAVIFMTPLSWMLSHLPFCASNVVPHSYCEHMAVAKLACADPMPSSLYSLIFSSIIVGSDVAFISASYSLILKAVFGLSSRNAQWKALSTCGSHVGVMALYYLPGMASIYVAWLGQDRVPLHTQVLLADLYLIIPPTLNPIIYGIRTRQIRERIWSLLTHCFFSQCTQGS
Outline: as §1

[20] = target: T16, UniProt Q8VG49
T16 sequence (whole entry): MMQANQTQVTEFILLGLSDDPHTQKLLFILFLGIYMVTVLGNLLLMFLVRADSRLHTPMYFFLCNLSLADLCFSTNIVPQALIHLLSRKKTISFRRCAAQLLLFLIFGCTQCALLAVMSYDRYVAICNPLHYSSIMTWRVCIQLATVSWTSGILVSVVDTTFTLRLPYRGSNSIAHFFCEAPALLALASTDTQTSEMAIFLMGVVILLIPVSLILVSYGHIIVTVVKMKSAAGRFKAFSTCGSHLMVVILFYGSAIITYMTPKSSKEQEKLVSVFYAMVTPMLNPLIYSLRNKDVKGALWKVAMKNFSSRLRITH
Outline: as §1

Measured: odorant receptor agonist call

Chain of UniProt Q8VF06 (Q8VF06 as listed by the source): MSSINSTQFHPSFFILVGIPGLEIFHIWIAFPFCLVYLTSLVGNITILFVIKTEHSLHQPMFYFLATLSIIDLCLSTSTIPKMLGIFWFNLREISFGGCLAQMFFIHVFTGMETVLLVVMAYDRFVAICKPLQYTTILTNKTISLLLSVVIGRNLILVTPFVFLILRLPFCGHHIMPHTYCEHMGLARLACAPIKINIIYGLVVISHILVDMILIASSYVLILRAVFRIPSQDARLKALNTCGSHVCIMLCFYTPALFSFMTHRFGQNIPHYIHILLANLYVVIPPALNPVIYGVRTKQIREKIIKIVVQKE
Chain of UniProt Q8VG28 (Q8VG28 as listed by the source): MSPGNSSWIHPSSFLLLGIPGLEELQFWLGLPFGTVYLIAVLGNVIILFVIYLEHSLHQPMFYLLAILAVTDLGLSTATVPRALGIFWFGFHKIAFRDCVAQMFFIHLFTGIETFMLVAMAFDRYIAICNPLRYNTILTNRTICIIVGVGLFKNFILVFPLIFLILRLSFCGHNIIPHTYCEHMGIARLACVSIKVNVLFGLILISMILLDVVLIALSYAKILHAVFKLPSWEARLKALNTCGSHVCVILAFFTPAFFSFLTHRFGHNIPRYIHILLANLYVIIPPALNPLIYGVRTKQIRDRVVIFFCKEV
Chain of UniProt Q7TRN9 (Q7TRN9 as listed by the source): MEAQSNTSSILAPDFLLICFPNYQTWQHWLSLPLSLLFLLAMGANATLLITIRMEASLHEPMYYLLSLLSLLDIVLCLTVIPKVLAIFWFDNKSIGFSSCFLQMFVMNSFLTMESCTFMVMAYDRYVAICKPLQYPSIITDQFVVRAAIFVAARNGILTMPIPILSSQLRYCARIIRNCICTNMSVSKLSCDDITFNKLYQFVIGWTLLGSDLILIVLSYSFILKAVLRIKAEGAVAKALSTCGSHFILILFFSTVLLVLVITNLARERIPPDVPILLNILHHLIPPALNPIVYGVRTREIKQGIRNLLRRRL
Chain of UniProt Q7TRR8 (Q7TRR8 as listed by the source): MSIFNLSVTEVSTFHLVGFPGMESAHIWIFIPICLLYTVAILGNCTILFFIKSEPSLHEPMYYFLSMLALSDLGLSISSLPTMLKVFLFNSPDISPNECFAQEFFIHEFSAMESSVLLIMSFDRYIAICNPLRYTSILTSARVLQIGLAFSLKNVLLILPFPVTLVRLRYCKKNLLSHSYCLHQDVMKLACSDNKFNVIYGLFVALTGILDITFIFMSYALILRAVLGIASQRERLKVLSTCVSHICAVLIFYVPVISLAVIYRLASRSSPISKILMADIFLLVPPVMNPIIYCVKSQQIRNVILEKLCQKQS

O=C(O)CCCCCCCBr
active: [1] | [4]
inactive: [2] | [3]

O=CC=Cc1ccccc1
inactive: [5] | [6] | [7] | [8] | [9] | [10] | [11]

O=Cc1ccc2c(c1)OCO2
inactive: [5] | [6] | [7] | [8] | [9] | [10] | [11]

CCC1CCC(=O)O1 (configuration not stated)
inactive: [12] | [13] | [15] | [16] | [7] | [17] | [18] | [10] | [19] | [20]
active: [14]

CSSC
inactive: [5] | [6] | [7] | [8] | [9] | [10] | [11]

CCCCC(Br)C(=O)O (configuration not stated)
inactive: [5] | [6] | [7] | [8] | [9] | [10] | [11]

O=c1cc(O)c2ccccc2o1
active: [19]
not listed: [1] | [2] | [3] | [4]
inactive: all other assays above

Cc1ccc(OC(=O)Cc2ccccc2)cc1
inactive: [5] | [6] | [7] | [8] | [9] | [10] | [11]

CCCCCCC(Br)C(=O)O (configuration not stated)
active: [10]
inactive: [5] | [6] | [7] | [8] | [9] | [11]

COc1ccc(C=O)cc1
inactive: [5] | [6] | [7] | [8] | [9] | [10] | [11]

Oc1ccccc1Br
inactive: [5] | [6] | [7] | [8] | [9] | [10] | [11]

OCc1ccc2c(c1)OCO2
inactive: [5] | [6] | [7] | [8] | [9] | [10] | [11]

CC(C=O)Cc1ccc2c(c1)OCO2 (configuration not stated)
inactive: [5] | [6] | [7] | [8] | [9] | [10] | [11]

C=C(C)C1CC=C(C=O)CC1 (configuration not stated)
inactive: [5] | [6] | [7] | [8] | [9] | [10] | [11]

C=CCOC(=O)Cc1ccccc1
active: [14] | [17] | [18]
not listed: [1] | [2] | [3] | [4]
inactive: all other assays above

C=CCc1ccccc1
active: [12]
inactive: [13] | [14] | [15] | [16] | [7] | [17] | [18] | [10] | [19] | [20]

O=Cc1ccccc1
inactive: [5] | [6] | [7] | [8] | [9] | [10] | [11]

Source: the M2OR odorant receptor database
